S1P4 antag – human S1P4 receptor antagonism; S1P4-expressing cells, antagonist mode, reporter read-out; inhibition, % at 4.98 µM; actives 0.26% (n = 220,000); AID 1510; in the data active = inhibition above about 29%;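 note: 0% = wells stimulated with agonist and 100% = vehicle wells without agonist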
NPY Y2 blocker – NPY-Y2 (human) receptor antagonism; inhibition, % at 2.7 µM; actives 0.99% (n = 140,000); NPY-Y2 expressing cells, antagonist mode; AID 793; in the data active = inhibition above about 17%;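 note: 0% = vehicle with agonist challenge and 100% = reference antagonist with challenge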
Target sequence (P49146 whole entry, looked up): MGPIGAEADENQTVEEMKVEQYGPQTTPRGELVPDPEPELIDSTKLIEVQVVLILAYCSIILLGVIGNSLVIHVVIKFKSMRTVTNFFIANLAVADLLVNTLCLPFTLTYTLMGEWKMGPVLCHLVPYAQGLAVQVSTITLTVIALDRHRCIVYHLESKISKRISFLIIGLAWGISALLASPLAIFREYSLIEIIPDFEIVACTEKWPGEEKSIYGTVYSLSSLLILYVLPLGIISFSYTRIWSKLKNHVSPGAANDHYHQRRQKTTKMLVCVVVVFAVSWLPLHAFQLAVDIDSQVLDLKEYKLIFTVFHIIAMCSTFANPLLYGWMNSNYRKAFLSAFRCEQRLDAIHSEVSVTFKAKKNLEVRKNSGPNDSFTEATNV
S1P4 agonist – agonists of human S1P4 receptor; activation, % at 4.98 µM; actives 0.35% (n = 220,000); O95977; AID 1509; S1P4-expressing cell line, agonist reporter assay; in the data active = activation above about 11%;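 note: 0% = DMSO vehicle and 100% = reference agonist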
NPY-Y1 PAM-ag – potentiators or agonists of human neuropeptide Y receptor Y1 | actives 0.37% (n = 220,000) | P25929 | activation, % at 3.6 µM | NPY-Y1 expressing cells, potentiator/agonist activation | AID 1304; in the data active = activation above about 33%, passing the limit was not always enough;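 note: cells stimulated with NPY at EC10 then isoproterenol at EC100; 0% = low agonist plus stimulus and 100% = saturating agonist plus stimulus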
NPY-Y2 PAM-ag – potentiates or activates human NPY-Y2 receptor; P49146; cells expressing NPY-Y2, potentiator/agonist read-out; activation, % at 3.6 µM; actives 0.45% (n = 220,000); in the data active = activation above about 27%;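 note: cells stimulated with NPY near EC25 plus isoproterenol at EC100; 0% = vehicle plus submaximal agonist and 100% = vehicle plus saturating agonist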
NPY-Y1 antag – antagonists of human neuropeptide Y receptor Y1. P25929. inhibition, % at 3.6 µM. actives 1% (n = 200,000). AID 1040. HEK293-CNG Y1 cells, membrane potential fluorescence; NPY at EC95, then isoproterenol;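 active = inhibition above the campaign mean inhibition of all tested compounds plus 3 SD, cut at about 20% in these data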;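 note: 0% = DMSO wells given NPY plus isoproterenol and 100% = isoproterenol alone without NPY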
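Material: HEK293 Y1/CNG channel cell line; also added: NPY (25 nM), isoproterenol (1 µM), Ro 20-1724 (25 µM); doses: one concentration, 3.6 µM, in 0.4% DMSO; schedule: compound incubation 1 h at room temperature, readout 45 min post-stimulation; technique: membrane potential fluorescence; measure: fluorescence ratio normalized to % inhibition between controls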
* hit, by the source's call; x = no result given. A selection: hits, their analogues and other compounds. The true share with any hit is near 2.4%.

SMILES	S1P4 antag	NPY Y2 blocker	S1P4 agonist	NPY-Y1 PAM-ag	NPY-Y2 PAM-ag	NPY-Y1 antag
COc1cc(N)c(Cl)cc1C(=O)N[C@@H]1CCN(CCCOc2ccc(F)cc2)C[C@@H]1OC	-11	x	1	-11	-13	10
Cc1ccc(OCC(=O)NCc2cccs2)cc1	-27	1	-2	-17	-8	11
COCc1ccc(C(=O)NC(C)c2cnn(-c3ccccc3C)c2C)o1 (configuration not stated)	-11	x	0	10	2	3
Cn1cccc1C(=O)NC(=O)COC(=O)CNC(=O)c1ccc(Cl)cc1Cl	-6	x	2	12	4	2
CNC(=O)CC1C(=O)N(c2ccc(OC)cc2)C(=S)N1NC(=O)c1cccc(F)c1 (configuration not stated)	-24	x	0	17	1	x
O=C(Nc1cccnc1)C1CCC(CNS(=O)(=O)c2cccc3nsnc23)CC1 (configuration not stated)	-6	x	3	-8	-6	x
O=C(NNC(=S)Nc1ccc(F)c(Cl)c1)c1ccccc1Br	-17	x	-1	-16	4	9
COC(=O)c1c(NC(=O)CN2CCC3(O)CCCCC3C2c2ccc(OC)cc2OC)sc(C)c1C (configuration not stated)	-20	4	0	8	4	-2
Clc1ccc(COn2c(-c3ccc(Cl)cc3)nc3ccccc32)cc1	7	61*	2	-202	-149	84*
O=C(Nc1ccc2cn[nH]c2c1)c1c(Cl)cccc1Cl	-13	1	-1	0	14	2
Cc1ccc(S(=O)(=O)N/N=C/c2cccn2-c2ccc(Cl)cc2)cc1	5	5	0	-49	-12	0
CC(C)(C)c1ncc(S(=O)(=O)c2ccc(C(F)(F)F)cn2)c(N)n1	2	x	0	11	-13	x
CC(C)Oc1ccc(Cc2cnc(=S)[nH]c2N)cc1	3	x	1	3	11	-3
CC(=O)SC(C)CC(=O)NCc1ccccc1 (configuration not stated)	-7	-6	0	119*	54*	-9
CCCn1c(=O)c2ccccc2n2c(SCc3cc(=O)n4ccsc4n3)nnc12	-2	3	0	1	-1	21*
c1ccc(CNc2nc(CN3CCOCC3)nc3scc(-c4ccccc4)c23)cc1	5	19*	3	-30	-17	27*
O=C(c1ccccc1F)N(NC(=O)C(O)(c1ccccc1)c1ccccc1)c1ccccc1	-4	30*	1	-47	-2	39*
CC12CCC(C(=O)Nc3ccc(Br)cn3)(OC1=O)C2(C)C (configuration not stated)	-2	x	-1	9	24	x
Nc1c(C(=O)Nc2ccccc2)c2nc3ccccc3nc2n1-c1ccc(O)cc1	7	x	8	55*	46*	x
Cc1noc(C)c1CSc1nc2ccccc2c(=O)n1-c1ccc(Cl)cc1	8	32*	1	10	-5	28*
CCN(C(=O)[C@@H]1CCCN1C(=O)c1cccs1)c1nc2cc(Cl)ccc2s1	3	-1	1	-13	-10	10
CCC(C)(C(=O)NC1CCCC1)N(Cc1cccs1)C(=O)c1ccc2c(c1)OCO2 (configuration not stated)	-22	18*	1	1	-5	27*
CCC(=O)Nc1c(C#N)c2nc3ccccc3nc2n1C1CCCCC1	-13	3	-1	-22	-4	6
CC1(C)Cc2c(c(N3CCCC3)nc3sc4c(N5CCNCC5)ncnc4c23)CO1	-20	x	1	-28	-45	x
Cc1cc(/C=N/NC(=O)Cn2c3ccccc3c(=O)c3ccccc32)c(C)n1-c1ccccc1	-19	3	10	50*	50*	-13
SMILES	S1P4 antag	NPY Y2 blocker	S1P4 agonist	NPY-Y1 PAM-ag	NPY-Y2 PAM-ag	NPY-Y1 antag
Cc1cc(Oc2ccccc2F)nc(NCc2ccccc2)n1	-11	24*	-1	-8	-39	26*
O=C(CSc1ncnc2scc(-c3ccccc3)c12)N1CCN(c2ccccc2F)CC1	-21	30*	-1	-29	-5	33*
CC(C)OP(=O)(OC(C)C)/C(C=O)=N\Nc1ccc([N+](=O)[O-])cc1	-5	x	0	51*	53*	x
O=C1c2ccccc2N2C(=O)c3ccccc3C2N1O (configuration not stated)	0	0	1	3	-4	-1
COc1ccc(CC(=O)Nc2ccc(N3CCOCC3)cc2)cc1S(=O)(=O)N1CCOCC1	8	x	0	24	-4	x
CCCCn1cnc2c(c(-c3ccccc3)c(-c3ccccc3)n2Cc2ccco2)c1=N	11	x	0	52*	52*	x
COc1ccc(NC(=S)NNC(=S)Nc2cccc(C(F)(F)F)c2)cc1	-6	x	2	43*	27	x
Nc1nc(-c2ccccc2)c(N=Nc2ccccc2Cl)s1	-11	-14	3	95*	79*	-27
CN(C)C(=O)C1C2NC(=S)N(c3cccc(Cl)c3)C1(C)Oc1ccc(Cl)cc12 (configuration not stated)	-7	x	-2	51*	29*	-9
C=CCS/C(N)=N\N=C\c1cc(Br)cc([N+](=O)[O-])c1O	-13	x	2	-4	5	x
CC1CCCc2sc3nc(N4CCN(CCO)CC4)n4ncnc4c3c21 (configuration not stated)	-7	25*	0	-51	-29	40*
O=C(N/N=C/c1ccc(OCc2ccc(F)cc2)cc1)c1ccccc1	-27	x	1	6	1	-3
O=C(CCSc1nc2ccccc2s1)N/N=C/c1c(O)ccc2ccccc12	-5	4	-1	-11	5	-2
O=C(CCC1CCCN(Cc2cccc(Cl)c2)C1)NCc1ccccc1F (configuration not stated)	-4	x	1	-20	-4	x
COc1ccc(N2CCN(c3oc(COc4ccc(Cl)cc4)nc3C#N)CC2)cc1	7	24*	1	-40	-8	49*
CC1CCCC(NC(=O)C2c3ccccc3C(=O)N2Cc2cccs2)C1C (configuration not stated)	-11	25*	2	-18	-23	35*
Cc1ccc(CNC(=O)/C=C/c2ccccc2Cl)cc1	9	12	-1	-25	-14	31*
C=C1SC(Nc2c(C)cc(C)cc2C)=NC12CCCCC2	11	x	1	24	4	x
O=C(COC(=O)c1cc2ccccc2cc1O)NC(=O)NCc1ccco1	-10	x	1	-15	-29	21*
COc1ccccc1NC(=S)N1CCN(c2nc(-c3ccccc3)cs2)CC1	-5	x	0	7	-1	3

High-throughput results from PubChem.
